Data as given in ChEMBL document CHEMBL2434958, “Identification of a novel series of orexin receptor antagonists with a distinct effect on sleep architecture for the treatment of insomnia” (J Med Chem, 2013).
Activity calls are given as the source filed them. No cut-off for these calls is given here.

How the values were obtained:
Mus musculus [1] = assay: Induction of sleep in C57BL/6 mouse assessed as increased rapid eye movement sleep proportion at 50 mg/kg, po measured during 1 hr by EEG/EMG analysis relative to vehicle-treated control; type: functional, organism-based; parameters: dose 50 mg/kg
Procedure, shortened: (§1)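 Male C57Bl/6 mice with implanted cortical EEG screw electrodes and EMG, recovered 2 weeks, 12 h/12 h light/dark cycle. Crossover: vehicle (0.5% methylcellulose, 10 mL/kg po) on day 2, compound po on day 3, each given 5–15 min before lights-off. 23 h recordings; EEG filtered 0.3–30 Hz, EMG 5–30 Hz; 10 s epochs scored as wake, NREM or REM from EEG/EMG and infrared motility.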

Mus musculus [2] = assay: Induction of sleep in C57BL/6 mouse assessed as increase in non-rapid eye movement at 50 mg/kg, po measured during 4 hrs by EEG/EMG analysis relative to vehicle-treated control; type: functional, organism-based; parameters: dose 50 mg/kg; procedure, shortened: as §1
Mus musculus [3] = assay: Induction of sleep in C57BL/6 mouse assessed as increase in rapid eye movement at 50 mg/kg, po measured during 4 hrs by EEG/EMG analysis relative to vehicle-treated control; type: functional, organism-based; parameters: dose 50 mg/kg; procedure, shortened: as §1
Mus musculus [4] = assay: Effect on locomotion in C57BL/6 mouse assessed as reduction of motility at 50 mg/kg, po measured up to 4 hrs; type: functional, organism-based; parameters: dose 50 mg/kg
Procedure, shortened: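 Mice habituated, then dosed orally immediately before lights-off (15:00, start of active phase); vehicle 0.5% methylcellulose in water. Inactivity = any minute with no infrared beam breaks. Per-animal difference between inactivity 15:00–19:00 post-dose and the same 4 h during habituation 24 h earlier. n = 6; one-way ANOVA with Dunnett's test versus vehicle.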

Brain [5] = assay: Fraction unbound in C57BL/6 mouse brain at 50 mg/kg, po after 1 hr by LC-MS/MS analysis; type: ADME, organism-based; parameters: dose 50 mg/kg, route oral; details: in vivo
Procedure, shortened: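 Unbound fraction assessed in mouse brain homogenate by a slightly adapted literature method, measured separately from the dosed animals. Free brain level obtained by multiplying fraction unbound by brain concentration from the 50 mg/kg po satellite group at 60 min. Mean ± SD, n = 3.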

[6] = Drug uptake in C57BL/6 mouse blood at 50 mg/kg after 1 hr by LC-MS/MS analysis; type: ADME, organism-based; parameters: dose 50 mg/kg; details: read-out: Drug uptake
Procedure, shortened: (§2)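 Satellite PK group: oral gavage of 50 mg/kg suspended in 0.5% w/v methylcellulose in water, 10 mL/kg. Blood and brain taken after decapitation at 15 and 60 min post-dose, n = 3 mice per time point, stored at −20 °C. Brain homogenised in 2 mM KH₂PO₄; acetonitrile quench with internal standard; LC/MS/MS against six-level calibration curve. Mean ± SD reported.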

Brain [7] = assay: Drug uptake in C57BL/6 mouse brain at 50 mg/kg after 1 hr by LC-MS/MS analysis; type: ADME, organism-based; parameters: dose 50 mg/kg; details: in vivo; procedure, shortened: as §2
Orexin receptor type 2 = biological target: T1, Orexin receptor type 2 (Mus musculus, UniProt P58308); assay: Antagonist activity at mouse OX2 receptor expressed in HEK cells assessed as inhibition of orexin A-induced Ca2+ accumulation after 1 hr by Fluo-4-AM staining-based FLIPR assay; type: functional, cell-based, HEK293
T1 sequence (P58308 whole entry): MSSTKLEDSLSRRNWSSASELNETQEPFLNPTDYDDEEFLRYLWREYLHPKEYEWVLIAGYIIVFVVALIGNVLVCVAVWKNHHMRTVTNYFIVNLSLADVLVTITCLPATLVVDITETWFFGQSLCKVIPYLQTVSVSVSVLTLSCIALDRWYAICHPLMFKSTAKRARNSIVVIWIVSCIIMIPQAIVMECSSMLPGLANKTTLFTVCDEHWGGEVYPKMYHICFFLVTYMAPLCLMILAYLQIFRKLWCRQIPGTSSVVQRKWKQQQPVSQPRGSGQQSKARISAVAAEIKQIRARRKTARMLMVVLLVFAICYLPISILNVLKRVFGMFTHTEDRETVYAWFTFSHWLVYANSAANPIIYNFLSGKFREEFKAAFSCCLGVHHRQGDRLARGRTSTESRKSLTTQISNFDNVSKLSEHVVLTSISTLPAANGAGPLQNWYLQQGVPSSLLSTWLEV

[8] = biological target: T2, Orexin/Hypocretin receptor type 1 (Mus musculus, UniProt P58307); assay: Antagonist activity at mouse OX1 receptor expressed in CHO cells assessed as inhibition of orexin A-induced Ca2+ accumulation after 1 hr by Fluo-4-AM staining-based FLIPR assay; type: functional, cell-based
T2 sequence (P58307 whole entry): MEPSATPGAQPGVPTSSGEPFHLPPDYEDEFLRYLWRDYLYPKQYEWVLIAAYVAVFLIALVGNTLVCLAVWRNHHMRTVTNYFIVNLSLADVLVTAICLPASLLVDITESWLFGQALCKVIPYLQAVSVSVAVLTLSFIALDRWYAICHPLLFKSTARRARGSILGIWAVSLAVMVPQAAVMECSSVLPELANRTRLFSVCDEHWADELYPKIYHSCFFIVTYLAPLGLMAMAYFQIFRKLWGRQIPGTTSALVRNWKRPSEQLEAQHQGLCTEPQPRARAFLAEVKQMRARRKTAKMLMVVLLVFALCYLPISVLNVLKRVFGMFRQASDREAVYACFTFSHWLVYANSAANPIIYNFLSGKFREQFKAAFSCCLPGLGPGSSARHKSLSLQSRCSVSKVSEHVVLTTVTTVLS

Mus musculus [9] = assay: Induction of sleep in C57BL/6 mouse assessed as increase in total sleep time at 50 mg/kg, po measured during first 4 hrs by EEG/EMG analysis relative to vehicle-treated control

## Cc1ccc(-n2nccn2)c(C(=O)N2CCN(c3nc4cc(Cl)ccc4o3)CC[C@H]2C)c1 [SUVOREXANT]
Mus musculus [1]
  Activity: Active
Mus musculus [2]
  Activity: Active
Mus musculus [3]
  Activity: Active
Mus musculus [4]
  Activity: Active
Brain [5]
  Fu: 0.65%
[6]
  concentration at 1 h: 10.5 µM
Brain [7]
  Drug uptake: 10329 pmol/g
Orexin receptor type 2
  Ki: 8.71 nM
[8]
  Ki: 1.7 nM
Mus musculus [9]
  Activity: Active
